The target in test [1] is Serine/threonine-protein kinase RIO2 (Homo sapiens, UniProt Q9BVS4). Kind of test: Displacement of tracer K5 from N-terminal nanoluciferase-tagged RIOK2 (unknown origin) expressed in HEK293 cells measured after 2 hrs by NanoBRET assay. It counts as cell-based. (In BRET a luciferase serves as donor, and the signal depends on an acceptor being close.)
The target of test [2] is T1, SNF-related serine/threonine-protein kinase (Homo sapiens, UniProt Q9NRH2).
T1 sequence (Q9NRH2 whole entry): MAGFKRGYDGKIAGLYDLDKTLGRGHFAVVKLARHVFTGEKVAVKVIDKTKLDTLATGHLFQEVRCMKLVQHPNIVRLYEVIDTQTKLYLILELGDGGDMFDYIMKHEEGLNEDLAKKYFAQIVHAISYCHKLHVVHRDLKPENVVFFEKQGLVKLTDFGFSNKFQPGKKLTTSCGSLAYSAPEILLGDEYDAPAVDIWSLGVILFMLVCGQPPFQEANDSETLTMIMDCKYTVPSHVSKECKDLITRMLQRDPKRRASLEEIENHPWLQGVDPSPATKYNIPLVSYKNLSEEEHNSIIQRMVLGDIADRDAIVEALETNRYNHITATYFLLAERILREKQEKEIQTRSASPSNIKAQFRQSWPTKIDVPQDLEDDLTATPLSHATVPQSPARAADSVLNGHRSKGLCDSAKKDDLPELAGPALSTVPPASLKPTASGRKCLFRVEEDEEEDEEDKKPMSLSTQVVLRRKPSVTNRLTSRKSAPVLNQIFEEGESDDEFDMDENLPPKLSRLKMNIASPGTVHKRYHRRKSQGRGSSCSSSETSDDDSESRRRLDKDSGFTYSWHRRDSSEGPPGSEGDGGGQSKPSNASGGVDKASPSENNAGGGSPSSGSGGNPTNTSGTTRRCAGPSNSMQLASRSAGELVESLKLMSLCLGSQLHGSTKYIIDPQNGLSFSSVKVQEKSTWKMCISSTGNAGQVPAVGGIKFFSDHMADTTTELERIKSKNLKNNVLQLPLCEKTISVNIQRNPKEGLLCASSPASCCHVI
Kind of test: Inhibition of recombinant human SNRK E97G/P116A mutant (1 to 505 residues) using KKLRRTLSFAEPG peptide as substrate incubated for 40 mins in presence of [gamma33P]ATP by radiometric scintillation analysis. The method, boiled down:
(§1)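 Eurofins radiometric enzymatic kinase assay run at the Km of ATP for each kinase. Activity was read as incorporation of radiolabelled ATP into a peptide substrate, in a homogeneous format.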

Test [3] addresses T2, Glycogen synthase kinase-3 alpha (Homo sapiens, UniProt P49840). Description: Inhibition of recombinant human GSK3alpha S449A mutant (2 to end residues) using YRRAAVPPSPSLSR peptide as substrate incubated for 40 mins in presence of [gamma33P]ATP by radiometric scintillation analysis. The method, boiled down:
(§2)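 Orthogonal homogeneous enzymatic kinase assay, run by a contract provider. GSK3α activity was read as incorporation of radiolabelled ATP into a peptide substrate. ATP was at its Km.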

In test [4] the target is T3, Mitogen-activated protein kinase 8 (Homo sapiens, UniProt P45983). Kind of test: Inhibition of full length recombinant human MAPK8 using ATF2 as substrate incubated for 40 mins in presence of [gamma33P]ATP by radiometric scintillation analysis. The method, boiled down:
as §1

The target of test [5] is T4, Homeodomain-interacting protein kinase 1 (Homo sapiens, UniProt Q86Z02). Description: Inhibition of human HIPK1 (158 to 555 residues) using myelin ba as substrate incubated for 40 mins in presence of [gamma33P]ATP by radiometric scintillation analysis. The method, boiled down:
as §1

For test [6], the target named is T5, Mitogen-activated protein kinase 10 (Homo sapiens, UniProt P53779). Kind of test: Inhibition of full length recombinant human MAPK10 using peptide substrate incubated for 40 mins in presence of [gamma33P]ATP by radiometric scintillation analysis. The method, boiled down: as §1
T5 sequence (P53779 whole entry): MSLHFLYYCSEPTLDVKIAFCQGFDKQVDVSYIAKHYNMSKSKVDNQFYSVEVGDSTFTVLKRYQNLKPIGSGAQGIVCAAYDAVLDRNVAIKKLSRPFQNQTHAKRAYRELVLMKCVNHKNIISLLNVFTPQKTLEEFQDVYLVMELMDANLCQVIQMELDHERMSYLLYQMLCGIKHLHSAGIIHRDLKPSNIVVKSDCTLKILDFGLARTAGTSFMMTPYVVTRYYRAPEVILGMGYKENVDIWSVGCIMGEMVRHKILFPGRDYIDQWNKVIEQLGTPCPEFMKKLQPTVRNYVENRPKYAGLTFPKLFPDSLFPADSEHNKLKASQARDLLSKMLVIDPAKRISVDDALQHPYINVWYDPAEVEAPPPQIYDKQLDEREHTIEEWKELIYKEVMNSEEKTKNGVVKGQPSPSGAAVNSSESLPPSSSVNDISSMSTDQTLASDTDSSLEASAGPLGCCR
The target in test [7] is T3, Mitogen-activated protein kinase 8. Description: Binding affinity to full length recombinant human MAPK8 using ATF2 as substrate incubated for 40 mins in presence of [gamma33P]ATP by radiometric scintillation analysis. The method, boiled down:
as §1

Test [8] deals with T4, Homeodomain-interacting protein kinase 1. Kind of test: Binding affinity to human HIPK1 (158 to 555 residues) using myelin ba as substrate incubated for 40 mins in presence of [gamma33P]ATP by radiometric scintillation analysis. The method, boiled down:
as §1

Test [9] concerns the target T2, Glycogen synthase kinase-3 alpha. Description: Binding affinity to recombinant human GSK3alpha S449A mutant (2 to end residues) using YRRAAVPPSPSLSR peptide as substrate incubated for 40 mins in presence of [gamma33P]ATP by radiometric scintillation analysis. The method, boiled down:
as §2

Test [10] concerns the target T1, SNF-related serine/threonine-protein kinase. Kind of test: Binding affinity to recombinant human SNRK E97G/P116A mutant (1 to 505 residues) using KKLRRTLSFAEPG peptide as substrate incubated for 40 mins in presence of [gamma33P]ATP by radiometric scintillation analysis. The method, boiled down: as §1
The target in test [11] is T5, Mitogen-activated protein kinase 10. Description: Binding affinity to full length recombinant human MAPK10 using peptide substrate incubated for 40 mins in presence of [gamma33P]ATP by radiometric scintillation analysis. The method, boiled down: as §1

Consider 16 molecules from ChEMBL document CHEMBL4680068, “Towards a RIOK2 chemical probe: cellular potency improvement of a selective 2-(acylamino)pyridine series” (RSC Med Chem, 2021).

T3 sequence (P45983 whole entry): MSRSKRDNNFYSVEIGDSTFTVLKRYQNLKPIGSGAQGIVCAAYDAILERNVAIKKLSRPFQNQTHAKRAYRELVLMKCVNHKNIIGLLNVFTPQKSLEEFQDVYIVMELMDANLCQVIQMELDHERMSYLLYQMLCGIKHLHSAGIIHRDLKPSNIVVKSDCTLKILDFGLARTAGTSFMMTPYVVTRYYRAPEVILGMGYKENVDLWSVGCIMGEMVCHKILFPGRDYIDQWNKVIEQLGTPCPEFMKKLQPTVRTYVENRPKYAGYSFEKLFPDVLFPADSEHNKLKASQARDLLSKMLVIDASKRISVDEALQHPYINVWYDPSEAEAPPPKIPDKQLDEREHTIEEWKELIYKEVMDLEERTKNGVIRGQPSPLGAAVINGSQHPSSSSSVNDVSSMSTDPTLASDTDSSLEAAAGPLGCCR
Chain of Serine/threonine-protein kinase RIO2 (Q9BVS4 whole entry): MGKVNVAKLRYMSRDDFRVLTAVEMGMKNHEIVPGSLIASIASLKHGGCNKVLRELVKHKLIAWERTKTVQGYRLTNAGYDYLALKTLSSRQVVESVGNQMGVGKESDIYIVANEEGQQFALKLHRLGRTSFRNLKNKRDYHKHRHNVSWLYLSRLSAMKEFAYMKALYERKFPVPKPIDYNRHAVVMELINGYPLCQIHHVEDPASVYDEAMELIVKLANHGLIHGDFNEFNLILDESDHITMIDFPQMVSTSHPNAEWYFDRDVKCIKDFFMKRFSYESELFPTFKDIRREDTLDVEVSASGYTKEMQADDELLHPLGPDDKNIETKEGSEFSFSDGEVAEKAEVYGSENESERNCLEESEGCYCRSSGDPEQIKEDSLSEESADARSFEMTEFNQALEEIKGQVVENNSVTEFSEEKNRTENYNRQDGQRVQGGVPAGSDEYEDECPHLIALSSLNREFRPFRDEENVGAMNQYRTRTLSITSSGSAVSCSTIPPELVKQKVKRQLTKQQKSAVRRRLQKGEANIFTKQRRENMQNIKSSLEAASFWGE
T4 sequence (Q86Z02 whole entry, the tested form may be a part): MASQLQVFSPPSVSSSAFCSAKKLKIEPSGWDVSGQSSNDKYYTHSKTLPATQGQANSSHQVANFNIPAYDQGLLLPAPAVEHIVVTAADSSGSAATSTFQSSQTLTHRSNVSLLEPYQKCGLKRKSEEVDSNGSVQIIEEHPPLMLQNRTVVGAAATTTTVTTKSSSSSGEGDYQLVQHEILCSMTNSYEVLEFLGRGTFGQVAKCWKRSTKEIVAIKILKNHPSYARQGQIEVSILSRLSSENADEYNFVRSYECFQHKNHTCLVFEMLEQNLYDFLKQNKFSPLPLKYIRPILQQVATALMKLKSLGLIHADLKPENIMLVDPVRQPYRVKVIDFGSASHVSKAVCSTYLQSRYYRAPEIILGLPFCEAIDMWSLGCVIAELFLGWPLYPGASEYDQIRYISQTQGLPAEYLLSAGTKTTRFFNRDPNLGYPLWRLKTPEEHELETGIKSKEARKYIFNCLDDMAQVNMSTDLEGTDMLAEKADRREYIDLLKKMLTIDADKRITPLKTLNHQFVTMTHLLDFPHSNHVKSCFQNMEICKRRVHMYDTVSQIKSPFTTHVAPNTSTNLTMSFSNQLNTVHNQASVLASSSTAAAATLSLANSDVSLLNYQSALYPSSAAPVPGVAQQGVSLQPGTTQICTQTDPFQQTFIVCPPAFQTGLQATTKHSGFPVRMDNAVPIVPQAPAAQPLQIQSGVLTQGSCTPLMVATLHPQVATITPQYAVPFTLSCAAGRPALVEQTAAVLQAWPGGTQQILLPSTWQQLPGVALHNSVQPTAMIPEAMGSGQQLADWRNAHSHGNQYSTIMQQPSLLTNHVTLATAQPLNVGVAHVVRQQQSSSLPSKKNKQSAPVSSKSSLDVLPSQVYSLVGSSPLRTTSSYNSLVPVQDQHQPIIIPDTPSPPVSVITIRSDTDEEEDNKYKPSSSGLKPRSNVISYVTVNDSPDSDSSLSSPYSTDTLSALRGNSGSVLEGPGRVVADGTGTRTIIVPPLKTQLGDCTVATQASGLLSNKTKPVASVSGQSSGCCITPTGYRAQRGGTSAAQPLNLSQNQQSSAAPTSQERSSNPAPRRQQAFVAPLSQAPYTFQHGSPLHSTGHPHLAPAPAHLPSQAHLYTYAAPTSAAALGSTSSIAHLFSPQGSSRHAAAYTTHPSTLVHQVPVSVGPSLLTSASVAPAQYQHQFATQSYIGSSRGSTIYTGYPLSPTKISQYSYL
T2 sequence (P49840 whole entry): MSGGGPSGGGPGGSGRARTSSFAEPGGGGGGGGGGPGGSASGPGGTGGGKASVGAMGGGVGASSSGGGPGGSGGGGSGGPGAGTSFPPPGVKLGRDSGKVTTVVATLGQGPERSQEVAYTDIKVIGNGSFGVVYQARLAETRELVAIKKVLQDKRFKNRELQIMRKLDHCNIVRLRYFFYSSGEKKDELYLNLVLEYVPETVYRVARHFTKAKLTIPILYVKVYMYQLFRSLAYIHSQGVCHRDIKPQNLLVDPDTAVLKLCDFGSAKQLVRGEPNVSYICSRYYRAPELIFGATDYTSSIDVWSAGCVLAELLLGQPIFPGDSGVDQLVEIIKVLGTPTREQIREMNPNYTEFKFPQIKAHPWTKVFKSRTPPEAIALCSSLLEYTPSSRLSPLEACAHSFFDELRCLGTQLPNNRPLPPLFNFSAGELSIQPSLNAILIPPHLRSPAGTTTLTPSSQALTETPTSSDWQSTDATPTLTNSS

With `Cc1ccnc(NC(=O)CCc2ccc3ccccc3c2)c1`, the IC50 in test [1] is over 30 µM.

Regarding `COc1ccc2cc([C@@H](C)C(=O)Nc3cc(C)ccn3)ccc2c1`, the IC50 in [1] was 7.6 µM.

For the molecule `COc1ccnc(NC(=O)Cc2ccc(-c3ccccc3)cc2)c1`, in test [1], the IC50 was 7.6 µM.

On to `COc1ccnc(NC(=O)Cc2ccc3ccccc3c2)c1`, for which the IC50 in test [1] is 5.2 µM; in test [2], over 10 µM; in test [3], 4.8 µM; in test [4] it was over 10 µM; in test [5] it was over 10 µM; in test [6], 1.3 µM.

Consider `O=C(Cc1ccc2ccccc2c1)Nc1cc(Cl)ccn1`, for which the IC50 in [1] is 5 µM; in test [2], over 10 µM; in test [3] it was 0.86 µM; in test [4] it was over 10 µM; in [5], over 10 µM; in [6], 0.52 µM.

For `O=C(Cc1ccc2ccccc2c1)Nc1cc(C(F)(F)F)ccn1`, the IC50 in test [1] came to 7.5 µM.

On to `COc1ccc2cc([C@H](C)C(=O)Nc3cc(C)ccn3)ccc2c1`, for which the IC50 in test [1] is 6.6 µM; in test [2], over 10 µM; in test [3], 4.5 µM; in test [4] it was over 10 µM; in test [5], over 10 µM; in test [6], 5.1 µM.

In the case of `COc1ccc2cc(C(C)C(=O)Nc3cc(C)ccn3)ccc2c1` (racemic), the IC50 is 5.2 µM in test [1]; over 10 µM in test [2]; 1.9 µM in [3]; over 10 µM in test [4]; over 10 µM in test [5]; 0.78 µM in test [6].

In the case of `O=C(Cc1ccc2ccccc2c1)Nc1cc(Br)ccn1`, the IC50 in [1] was 13.4 µM.

Take `CCc1ccnc(NC(=O)Cc2ccc3ccccc3c2)c1`: in [1], the IC50 worked out at 14.5 µM.

In turn, `Cc1ccnc(NC(=O)COc2ccc3ccccc3c2)c1` yielded a half-maximal inhibitory concentration (IC50) in test [1] of over 30 µM.

On to `Cc1ccnc(NC(=O)Cc2ccc3c(c2)OCCO3)c1`, for which, in test [1], the IC50 is over 30 µM.

`Cc1ccnc(NC(=O)Cc2ccc3c(c2)OCO3)c1` registered a concentration for half-maximal inhibition (IC50) in [1] of over 30 µM.

The molecule `COc1ccnc(NC(=O)[C@@H](C)c2ccc3cc(OC)ccc3c2)c1` displayed an IC50 in test [1] of 5.3 µM.

For the molecule `Cc1ccnc(NC(=O)Cc2ccc3ccccc3c2)c1`, the Kd came to 0.22 µM in [7]; 1.1 µM in test [8]; 0.87 µM in [9]; 0.89 µM in test [10]; 0.34 µM in test [11]. Further, the half-inhibitory concentration (IC50) in test [2] was over 10 µM; in test [3] it was 5.2 µM; in test [4] it was over 10 µM; in test [5], over 10 µM; in test [6], 4.7 µM.

In turn, `COc1ccnc(NC(=O)Cc2ccc(C)c(C)c2)c1` returned a half-inhibitory concentration (IC50) in test [1] of 28 µM.

Broadly, the IC50 is the concentration that inhibits the measured activity by half. The Kd is a measure of binding affinity in units of concentration.
